Results from ChEMBL document CHEMBL1123325, “Isomer-dependent cytostatic activity of bis(1-aziridinyl)cyclophosphazenes” (1986).

Assays:
Assay type in all cases: functional
[1] = system: L5178Y; experiment: In vitro lowest active dose (LAD) in L5178Y mouse lymphoma cells
[2] = system: L1210; experiment: In vitro inhibition dose (cytostatic activity) in L1210 mouse leukemia cells
[3] = system: L1210; experiment: Tested in vivo for 50% lethal dose in L1210 mouse leukemia cells
[4] = system: Mus musculus; experiment: Compound was tested for percent median survival time of drug-treated mice over that of untreated control mice at dose of 175 mg/kg
Procedure, shortened: (§1)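 10^5 L1210 leukemia cells from in vitro suspension culture were injected into male (BALB/c × DBA/2)F1 (CDF1) mice as intraperitoneal leukemia. Dosing began 24 h later, with 5 mice per dose and 10 untreated controls. Survival times were recorded. The value is the median survival time of treated mice as a percent of untreated controls (T/C%), with 60-day long-term survivors noted.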

[5] = system: Mus musculus; experiment: Tested for percent median survival time of drug-treated mice over that of untreated control mice at dose of 200 mg/kg; procedure, shortened: as §1
[6] = system: Mus musculus; experiment: Tested for percent median survival time of drug-treated mice over that of untreated control mice at dose of 40 mg/kg; procedure, shortened: as §1
[7] = system: Mus musculus; experiment: Compound was tested for percent median survival time of drug-treated mice over that of untreated control mice at dose of 20 mg/kg; procedure, shortened: as §1
[8] = system: Mus musculus; experiment: Compound was tested for percent median survival time of drug-treated mice over that of untreated control mice at dose of 600 mg/kg; procedure, shortened: as §1
[9] = system: Mus musculus; experiment: Compound was tested for percent median survival time of drug-treated mice over that of untreated control mice at dose of 900 mg/kg; procedure, shortened: as §1
[10] = system: Mus musculus; experiment: Compound was tested for percent median survival time of drug-treated mice over that of untreated control mice at dose of 160 mg/kg; procedure, shortened: as §1
[11] = system: Mus musculus; experiment: Compound was tested for percent median survival time of drug-treated mice over that of untreated control mice at dose of 70 mg/kg; procedure, shortened: as §1
[12] = system: Mus musculus; experiment: Compound was tested for percent median survival time of drug-treated mice over that of untreated control mice at dose of 100 mg/kg; procedure, shortened: as §1
[13] = system: Mus musculus; experiment: Compound was tested for percent median survival time of drug-treated mice over that of untreated control mice at dose of 180 mg/kg; procedure, shortened: as §1
[14] = system: Mus musculus; experiment: Compound was tested for percent median survival time of drug-treated mice over that of untreated control mice at dose of 140 mg/kg; procedure, shortened: as §1
[15] = system: Mus musculus; experiment: Compound was tested for percent median survival time of drug-treated mice over that of untreated control mice at dose of 150 mg/kg; procedure, shortened: as §1
[16] = system: Mus musculus; experiment: Compound was tested for percent median survival time of drug-treated mice over that of untreated control mice at dose of 60 mg/kg; procedure, shortened: as §1
[17] = system: Mus musculus; experiment: Compound was tested for percent median survival time of drug-treated mice over that of untreated control mice at dose of 80 mg/kg; procedure, shortened: as §1
[18] = system: Mus musculus; experiment: Compound was tested for percent median survival time of drug-treated mice over that of untreated control mice at dose of 120 mg/kg; procedure, shortened: as §1
[19] = system: Mus musculus; experiment: Compound was tested for percent median survival time of drug-treated mice over that of untreated control mice at dose of 35 mg/kg; procedure, shortened: as §1

Structure (SMILES): CN(C)P1(N(C)C)=N[P@](N(C)C)(N2CC2)=NP(N(C)C)(N(C)C)=N[P@](N(C)C)(N2CC2)=N1
- LAD [1]: 4e-06 M l-1
- ID50 [2]: 5.5e-06 M l-1

Structure (SMILES): O=S1(N2CC2)=NP(N2CC2)(N2CC2)=NP(N2CC2)(N2CC2)=N1 (stereo not drawn)
- LD50 [3]: 250 mg/kg
- ID50 [2]: 1.06e-05 M l-1
- T/C [4]: 188%
- T/C [5]: 163%

Structure (SMILES): C1CN1P1(N2CC2)=NP(N2CC2)(N2CC2)=NP(N2CC2)(N2CC2)=N1
- LD50 [3]: 50 mg/kg
- ID50 [2]: 2e-06 M l-1
- T/C [6]: 163%
- T/C [7]: 200%

Structure (SMILES): C1CN(P2(N3CCOCC3)=N[P@](N3CCOCC3)(N3CC3)=N[P@@](N3CCOCC3)(N3CC3)=N2)CCO1
- LD50 [3]: 800 mg/kg
- T/C [8]: 163%
- LAD [1]: 3e-05 M l-1
- ID50 [2]: 2.47e-05 M l-1
- T/C [9]: 163%

Structure (SMILES): CN(C)P1(N(C)C)=NP(N(C)C)(N(C)C)=NP(N(C)C)(N2CC2)=NP(N(C)C)(N(C)C)=N1 (stereo not drawn)
- LAD [1]: 6.4e-05 M l-1
- ID50 [2]: 1.21e-05 M l-1

Structure (SMILES): C1CCN(P2(N3CCCC3)=NP(N3CC3)(N3CC3)=NP(N3CC3)(N3CC3)=N2)C1
- LD50 [3]: 220 mg/kg
- ID50 [2]: 2.7e-06 M l-1
- T/C [10]: 178%
- T/C [5]: 211%

Structure (SMILES): C1CN(P2(N3CCOCC3)=NP(N3CCOCC3)(N3CCOCC3)=NP(N3CC3)(N3CC3)=N2)CCO1
- LAD [1]: 0.00012 M l-1
- ID50 [2]: 0.00013 M l-1

Structure (SMILES): CNP1(NC)=NP(NC)(NC)=NP(N2CC2)(N2CC2)=NP(NC)(NC)=N1
- LAD [1]: 1.8e-05 M l-1
- ID50 [2]: 6.5e-06 M l-1

Structure (SMILES): C1CN(P2(N3CCOCC3)=NP(N3CCOCC3)(N3CCOCC3)=NP(N3CCOCC3)(N3CC3)=N2)CCO1 (stereo not drawn)
- LAD [1]: >0.0003 M l-1
- ID50 [2]: >0.00025 M l-1

Structure (SMILES): C1CCN(P2(N3CCCCC3)=NP(N3CC3)(N3CC3)=NP(N3CC3)(N3CC3)=N2)CC1
- LD50 [3]: 250 mg/kg
- ID50 [2]: 3.6e-06 M l-1
- T/C [5]: 156%

Structure (SMILES): C1CN(P2(N3CCOCC3)=N[P@](N3CCOCC3)(N3CC3)=N[P@](N3CCOCC3)(N3CC3)=N2)CCO1
- LAD [1]: 6e-05 M l-1
- ID50 [2]: 3.35e-05 M l-1

Structure (SMILES): CNP1(NC)=N[P@](NC)(N2CC2)=NP(NC)(NC)=N[P@@](NC)(N2CC2)=N1
- T/C [11]: 289%
- LD50 [3]: 200 mg/kg
- LAD [1]: 5e-07 M l-1
- ID50 [2]: 4.6e-06 M l-1
- T/C [12]: 244%
- T/C [13]: 311%
- T/C [14]: 333%

Structure (SMILES): CNP1(NC)=N[P@@](NC)(N2CC2)=NP(NC)(NC)=N[P@@](NC)(N2CC2)=N1
- LD50 [3]: 200 mg/kg
- LAD [1]: 5e-07 M l-1
- ID50 [2]: 4.6e-06 M l-1
- T/C [15]: 200%
- T/C [5]: 213%

Structure (SMILES): CNP1(NC)=N[P@](NC)(N2CC2)=N[P@](NC)(N2CC2)=N1
- LD50 [3]: 70 mg/kg
- T/C [16]: 275%
- LAD [1]: 1e-06 M l-1
- ID50 [2]: 5e-06 M l-1
- T/C [6]: 250%
- T/C [17]: 175%

Structure (SMILES): CN(C)P1(N(C)C)=N[P@](N(C)C)(N2CC2)=NP(N(C)C)(N(C)C)=N[P@@](N(C)C)(N2CC2)=N1
- LD50 [3]: 150 mg/kg
- T/C [18]: 125%
- LAD [1]: 1e-06 M l-1
- ID50 [2]: 7.5e-06 M l-1
- T/C [10]: <100%

Structure (SMILES): CN(C)P1(N(C)C)=NP(N(C)C)(N(C)C)=NP(N2CC2)(N2CC2)=N1
- LAD [1]: 2e-05 M l-1
- ID50 [2]: 1.95e-05 M l-1

Structure (SMILES): CNP1(N2CC2)=NP(N2CC2)(N2CC2)=NP(N2CC2)(N2CC2)=N1 (stereo not drawn)
- LD50 [3]: 45 mg/kg
- ID50 [2]: 1.2e-06 M l-1
- T/C [19]: 188%
- T/C [6]: 188%

Structure (SMILES): CNP1(NC)=NP(NC)(NC)=N[P@@](NC)(N2CC2)=N[P@](NC)(N2CC2)=N1
- LD50 [3]: 100 mg/kg
- T/C [16]: 275%
- LAD [1]: 2e-06 M l-1
- ID50 [2]: 1.8e-06 M l-1
- T/C [12]: 213%
- T/C [6]: 238%
- T/C [17]: 263%
